Data set [1] deals with Caspase 3/7 in MDA-MB-231 VIM RFP cells. Description: Caspase-Glo 3/7 luminescence assay. In kind it is cell-based, human. As to conditions: complex 20 μM and/or BBC 50 μM, 24 h. The method in brief: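 Cells were seeded at 1.5 × 10^4 cells/well and treated for 24 h with 20 μM complex and/or 50 μM BBC. Caspase-Glo 3/7 reagent was added and luminescence read. Mean ± SE, n = 3.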

In data set [2] the test system is MDA-MB-231 VIM RFP cells. Description: Cell cycle analysis by flow cytometry. In kind it is cell-based, human. As to conditions: complex 20 μM and/or BBC 50 μM, 24 h. The method in brief: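 Cells were plated at 1 × 10^6 cells/mL in 6-well plates and treated 24 h with 20 μM complex and/or 50 μM BBC. They were washed in PBS, fixed in ice-cold 70% EtOH at 4 °C for 2 h, washed again and stained with DAPI. Flow cytometry read at 450/50 nm, and G1, S and G2 fractions were gated. Triplicate; mean + std. err.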

Data set [3] deals with MDA-MB-231 VIM RFP cells. Description: CCK-8 viability assay, cancer cells. The settings on record: read-out: IC50 Cancer MDA-MB-231 VIM RFP. In kind it is cell-based, human. The method in brief:
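MDA-MB-231 VIM RFP cells were grown in EMEM with 10% FBS, 0.01 mg ml−1 insulin, 10 μg ml−1 blasticidin S and 1% pen/strep at 37 °C, 5% CO2. Cells were seeded at 1.5 × 10^4 cells/well and exposed to 0–100 μM test compound, alone or with a fixed 50 μM BBC, for 24, 48 or 72 h. WST-8 (CCK-8) absorbance was read at 450 nm, and IC50 was taken from concentration–viability curves.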
In general terms: Tetrazolium dyes change colour on reduction, which living cells bring about.

In data set [4] the test system is p-MLKL in MDA-MB-231 VIM RFP cells. Description: Western blot analysis of p-MLKL. In kind it is cell-based, human. The settings on record: complex 20 μM and/or BBC 50 μM, 24 h; relative to GAPDH. The method in brief: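 Cells were plated at 1 × 10^6 cells/mL in 6-well plates and treated 24 h with 20 μM complex and/or 50 μM BBC. RIPA lysates were BCA-normalised, and equal protein was run on 10% SDS-PAGE (100 V, 2 h) and transferred to nitrocellulose (60 V, 90 min). After TBS blocking for 30 min, p-MLKL and GAPDH primaries were applied overnight at 4 °C, then Alexa Fluor Plus 488 secondary for 1 h at RT. Band densitometry was expressed relative to GAPDH.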
On the technique in general: Immunoblotting shows a protein as a band on a membrane.

In data set [5] the test system is MCF-10A cells. Description: CCK-8 viability assay, non-cancer cells. As to conditions: read-out: IC50 Non-cancer MCF-10A. In kind it is cell-based, human.
Data set [6] concerns breast cancer MCF-7 cells. The settings on record: single agent; cited from earlier work.
Data set [7] concerns human cervical cancer HeLa cells. As to conditions: cited from earlier work.
The subject of data set [8] is pregnant rats. The settings on record: high dose (500–600 times more than human dosage); cited from earlier work.
Data set [9] relates to BT549 cells. As to conditions: 48 h of treatment; cited from earlier work.
Data set [10] relates to prostate cancer PC3 cells. As to conditions: cited from earlier work.
For data set [11], the system named is MDA-MB-231 cells. As to conditions: 48 h of treatment; cited from earlier work.
For data set [12], the system named is non-cancer human prostate epithelial cells. The settings on record: berberine 10–100 μM; cited from earlier work.

Like-named read-outs stand apart in the source and are kept apart here.

One may read the IC50 as the concentration that gives 50% inhibition. For `COc1ccc2cc3[n+](cc2c1OC)CCc1cc2c(cc1-3)OCO2` [Berberine chloride (BBC), berberine chloride], the “Caspase 3/7 activity (luminescence)” value in data set [1] is listed as “activation in caspase 3/7”. The “Fraction of cells in G2 phase” value in data set [2] is listed as 33.8%. Moreover, the IC50 is 48.3 ± 2.4 µM in data set [3] (Homo sapiens, MDA-MB-231, 24 h); 31.8 ± 2.6 µM in data set [3] (Homo sapiens, MDA-MB-231, 48 h); 25.6 ± 1.9 µM in data set [3] (Homo sapiens, MDA-MB-231, 72 h); more than 100 µM in data set [5] (Homo sapiens, MCF-10A, 24 h); more than 100 µM in [5] (Homo sapiens, MCF-10A, 48 h); 92.3 ± 1.4 µM in [5] (Homo sapiens, MCF-10A, 72 h). Further, in [4], the “p-MLKL level, western blot” value was “low level of p-MLKL”.
As to `N.N.[Cl][Pt][Cl]` [Cisplatin], the half-maximal inhibitory concentration (IC50) was 49.5 ± 1.62 µM in data set [6]; 28.1 ± 2.4 µM in data set [3] (24 h incubation, CCK-8); 24.7 ± 2.6 µM in [3] (48 h incubation, CCK-8); 22.2 ± 1.8 µM in [3] (72 h incubation, CCK-8); 41.2 ± 1.9 µM in data set [5] (24 h incubation, CCK-8); 34.2 ± 2.7 µM in data set [5] (48 h incubation, CCK-8).
In the case of `COc1ccc2cc3[n+](cc2c1OC)CCc1cc2c(cc1-3)OCO2` [berberine], in data set [7] (berberine 50 μg/mL combined with 5 μM of cisplatin), the “Enhancement of toxicity of berberine when combined with cisplatin” value is “around 54%”. The Cytotoxic effect entry is “significant cytotoxic effect” in data set [7] (dose of 50 μg/mL) and “did not show a significant cytotoxic effect” in data set [12]. Also, the results for the IC50 in data set [6], in [9] and in data set [11] were 52.2 ± 1.59 µM, 16.575 ± 1.219 µg/mL and 18.525 ± 6.139 µg/mL, respectively. For the same molecule, the Reproductive toxicity result in [8] was “no significant reproductive toxicity”. In addition, the Cell cycle arrest entry in [10] (10 μM) is “induced G0/G1 cell cycle arrest”; in data set [10] (50 μM), “inhibited the cell cycle at G2/M phase”.

These data come from paper PMC11720871 (Results in chemistry, 2024).
